Usually EC50 stands for the concentration at which the effect is half-maximal.

Molecules are shown by their SMILES.

Drawing on ChEMBL document CHEMBL2440078, “Synthesis and biological evaluation of novel C-aryl d-glucofuranosides as sodium-dependent glucose co-transporter 2 inhibitors” (Bioorg Med Chem, 2013), this text covers EC50 for 16 compounds.

The target of this assay is T1, Sodium/glucose cotransporter 2 (Homo sapiens, UniProt P31639).
T1 sequence (P31639 whole entry): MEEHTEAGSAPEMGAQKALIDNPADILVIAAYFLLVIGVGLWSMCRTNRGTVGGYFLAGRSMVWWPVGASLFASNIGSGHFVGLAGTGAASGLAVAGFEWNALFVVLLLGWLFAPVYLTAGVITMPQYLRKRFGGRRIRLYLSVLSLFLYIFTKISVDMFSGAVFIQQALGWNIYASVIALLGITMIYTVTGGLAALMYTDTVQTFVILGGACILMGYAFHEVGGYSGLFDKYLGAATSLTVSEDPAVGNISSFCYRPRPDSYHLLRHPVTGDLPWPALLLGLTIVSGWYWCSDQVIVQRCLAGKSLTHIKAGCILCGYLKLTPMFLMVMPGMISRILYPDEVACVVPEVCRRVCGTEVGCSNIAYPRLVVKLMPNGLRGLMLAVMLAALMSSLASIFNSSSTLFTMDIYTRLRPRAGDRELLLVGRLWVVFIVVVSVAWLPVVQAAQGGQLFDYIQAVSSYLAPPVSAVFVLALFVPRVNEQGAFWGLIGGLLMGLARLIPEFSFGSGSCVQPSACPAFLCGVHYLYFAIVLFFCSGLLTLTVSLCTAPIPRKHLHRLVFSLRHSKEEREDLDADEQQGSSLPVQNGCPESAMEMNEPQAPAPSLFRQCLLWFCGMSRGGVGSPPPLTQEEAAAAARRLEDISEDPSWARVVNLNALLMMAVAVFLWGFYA
Nature of the assay: Inhibition of human SGLT2 expressed in CHO-K1 cells assessed as inhibition of [14C]-AMG uptake up to 120 mins by scintillation counting method. Type of assay: cell-based. The procedure, abridged:
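Uptake of 3 µM [¹⁴C]-AMG ± inhibitor at 37 °C, stopped with ice-cold KRH. Cells lysed in 0.1% SDS 24 h, then counted. Inhibition vs DMSO-only wells. EC₅₀ from sigmoidal fit, mean of ≥3 determinations.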
In the case of `COc1ccccc1Cc1cc([C@@H]2O[C@H]([C@H](O)CO)[C@H](O)[C@H]2O)ccc1Cl`, the EC50 is above 50 µM. Under `CCOc1ccc(Cc2cc([C@@H]3O[C@H]([C@H](O)CO)[C@H](O)[C@H]3O)ccc2Cl)cc1` stands above 50 µM; under `COc1ccc2cc(Cc3cc([C@@H]4O[C@H]([C@H](O)CO)[C@H](O)[C@H]4O)ccc3Cl)ccc2c1`, 5.1 µM; under `CCc1ccc(Cc2cc([C@@H]3O[C@H]([C@H](O)CO)[C@H](O)[C@H]3O)c(OC)cc2Cl)cc1`, 0.62 µM. For the compound `OC[C@@H](O)[C@H]1O[C@@H](c2ccc(Cl)c(Cc3ccc4c(c3)OCO4)c2)[C@H](O)[C@H]1O`, the EC50 was above 50 µM.

For `CSc1ccc(Cc2cc([C@@H]3O[C@H]([C@H](O)CO)[C@H](O)[C@H]3O)ccc2Cl)cc1`, the EC50 amounted to 3.7 µM. Turning to `COc1ccc(Cc2cc([C@@H]3O[C@H]([C@H](O)CO)[C@H](O)[C@H]3O)ccc2Cl)cc1`, the EC50 worked out at 35 µM. Under `COc1cccc(Cc2cc([C@@H]3O[C@H]([C@H](O)CO)[C@H](O)[C@H]3O)ccc2Cl)c1` stands above 50 µM; under `Cc1ccc([C@@H]2O[C@H]([C@H](O)CO)[C@H](O)[C@H]2O)cc1Cc1ccc(C(C)C)cc1`, 11 µM.

For the compound `OC[C@@H](O)[C@H]1O[C@@H](c2ccc(Cl)c(Cc3ccc(F)cc3)c2)[C@H](O)[C@H]1O`, the EC50 is above 50 µM. Take `CCc1ccc(Cc2cc([C@@H]3O[C@H]([C@H](O)CO)[C@H](O)[C@H]3O)ccc2C)cc1`: the EC50 stood at 2.5 µM.

In the case of `CCOc1ccc(Cc2cc([C@@H]3O[C@H]([C@H](O)CO)[C@H](O)[C@H]3O)ccc2C)cc1`, the EC50 was determined as 34 µM.

Turning to `CC(C)c1ccc(Cc2cc([C@@H]3O[C@H]([C@H](O)CO)[C@H](O)[C@H]3O)ccc2Cl)cc1`, the EC50 was 33 µM.

For the compound `CCOc1ccc(Cc2cc([C@@H]3O[C@H]([C@H](O)CO)[C@H](O)[C@H]3O)c(OC)cc2Cl)cc1`, the EC50 stood at 46 µM. For `OC[C@@H](O)[C@H]1O[C@@H](c2ccc(Cl)c(Cc3ccc(Oc4ccccc4)cc3)c2)[C@H](O)[C@H]1O`, the EC50 is above 50 µM. With `COc1cc(Cl)c(Cc2ccc(C(C)C)cc2)cc1[C@@H]1O[C@H]([C@H](O)CO)[C@H](O)[C@H]1O`, the EC50 worked out at 21 µM.
